Results taken from ChEMBL document CHEMBL2417509, “Synthesis and biological evaluation of prodigiosene conjugates of porphyrin, estrone and 4-hydroxytamoxifen” (2013).
Activity calls are given as the source filed them. The rule behind the calls is not given here.

System: MDA-MB-231
Experiment: Cytotoxicity against human ER negative MDA-MB-231 cells assessed as cell viability at 1 uM after 72 hrs by MTT assay
Type: functional, cell-based
Method in brief: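 Lines kept in DMEM with 10% fetal bovine serum and 1% penicillin/streptomycin at 37 °C, 5% CO2. Compound applied at 1 µM for 72 h, then standard MTT reduction read-out. Viability given as mean percentage of formazan formed by treated cells relative to mock-treated cells (0.1% DMSO). Run in quadruplicate, standard error, Student's t-test.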

COc1cc(-c2ccc[nH]2)[nH]c1/C=C1\N=C(C)C(C(=O)CCC(=O)Oc2ccc3c(c2)CC[C@@H]2[C@@H]3CC[C@]3(C)C(=O)CC[C@@H]23)=C1C
Activity: Active
